The list is not random: actives were taken first. Their share in the collection is about 2.6%.
SENP8 block-1 = inhibitors of human SENP8 protease. 330,000 tested, 1.2% active. AID 2540. inhibition, % at 10 µM. purified SENP8, Z-RLRGG-aminoluciferin cleavage, luminescence; in the data active = inhibition above about 50%
Target sequence (Q96LD8 whole entry, looked up): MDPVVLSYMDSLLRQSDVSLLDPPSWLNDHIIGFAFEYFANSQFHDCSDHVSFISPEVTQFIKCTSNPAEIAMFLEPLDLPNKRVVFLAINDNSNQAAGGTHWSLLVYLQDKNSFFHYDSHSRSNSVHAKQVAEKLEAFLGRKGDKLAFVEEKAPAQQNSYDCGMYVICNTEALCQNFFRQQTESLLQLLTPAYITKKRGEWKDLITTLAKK
SENP6 block = blocks the human protease SENP6 | Q9GZR1 | Recombinant SENP6 catalytic domain, aminoluciferin luminescence | inhibition, % at 10 µM | 330,000 tested, 1.8% active;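 active = inhibition above about 50% at the single tested dose, limit read from the data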
Platelet DG rel = modulates dense granule release in human platelets | human platelet-rich plasma, SFLLRN dense granule ATP release, luminescence | inhibition, %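 (compounds screened at 7.5 µM in platelet-rich plasma)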 | 300,000 tested, 0.22% active | AID 1663;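 active = mean replicate score, as percent of positive control, at or above 50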
SENP1 inh = inhibitors of human SENP1 SUMO protease catalytic domain | Q9P0U3 | recombinant SENP1 catalytic domain, CyPet-SUMO1-YPet FRET cleavage | inhibition, % at 10 µM | 360,000 tested, 0.21% active | AID 624204;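 active = inhibition at least 30% at 10 µM, raw YFP signal under a set limit, fluorescence ratio 0.5 to 1.5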
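Assay system: hSENP1 catalytic domain, recombinant. Amount: SENP1 enzyme, 20 pM final. Schedule: 50 min reaction, RT, dark. Technique: FRET, CFP and YFP emission. Control set: no-enzyme wells low, DMSO-plus-enzyme wells high control.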
SENP8 block-2 = blocks human SENP8 cleavage of Nedd8 substrate; recombinant SENP8, Nedd8 substrate fluorescence; inhibition, % at 20 µM; 360,000 tested, 0.64% active; AID 602440; in the data active = inhibition mostly above about 40%, no sharp cut-off; inactive = mostly below about 27%
SENP7 block = blocks the human protease SENP7; recombinant SENP7, Z-RLRGG-aminoluciferin luminescence, 40 min; AID 434973; inhibition, % at 5 µM; 330,000 tested, 1.5% active;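 active = inhibition above about 50% at the single test dose, limit read from the data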
Target sequence (Q9BQF6 706-1050 limits assumed): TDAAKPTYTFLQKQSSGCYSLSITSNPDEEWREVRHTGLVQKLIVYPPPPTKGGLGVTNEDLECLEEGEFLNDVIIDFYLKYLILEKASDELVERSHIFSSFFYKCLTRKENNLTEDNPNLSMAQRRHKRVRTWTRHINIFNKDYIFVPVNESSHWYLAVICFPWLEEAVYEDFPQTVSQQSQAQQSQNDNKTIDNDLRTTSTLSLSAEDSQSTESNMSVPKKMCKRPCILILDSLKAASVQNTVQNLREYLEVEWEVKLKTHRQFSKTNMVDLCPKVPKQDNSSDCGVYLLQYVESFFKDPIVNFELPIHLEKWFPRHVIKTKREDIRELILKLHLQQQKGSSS
SENP8 conf = human SENP8 inhibition, confirmed; shares compounds with SENP7 block; inhibition, % at 12.5 µM; 6,200 tested, 40% active; Recombinant SENP8, Z-RLRGG-aminoluciferin luminescence, 60 min;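 active = mean inhibition across replicates above about 50%, limit read from the data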
SENP6 conf = human SENP6 inhibition, confirmed; shares compounds with SENP7 block; recombinant SENP6, Z-RLRGG-aminoluciferin luminescence; inhibition, % at 12.5 µM; 6,200 tested, 58% active; AID 488915
SENP7 confirm = human SENP7 inhibition, confirmed. inhibition, % at 12.5 µM. recombinant SENP7, Z-RLRGG-aminoluciferin luminescence, 40 min. AID 488917. shares compounds with SENP7 block. 6,200 tested, 69% active
Casp3 select = caspase-3 inhibition (SENP selectivity assay) | purified caspase-3, Z-DEVD-aminoluciferin luminescence, 60 min | shares compounds with SENP7 block | 6,200 tested, 60% active | AID 488918 | inhibition, % at 12.5 µM;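 active = mean inhibition above about 50%, limit read from the data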
Luc interf = luminescence interference (SENP counter-screen); shares compounds with SENP7 block; Pre-incubated SENP8/Z-RLRGG-aminoluciferin, luciferase luminescence interference; inhibition, % at 12.5 µM; 6,200 tested, 39% active;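 active = mean inhibition above about 50% when retested at one dose, limit read from the data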
A number is an active result; – = inactive; · = not tested or not shown.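 The calls were made as follows, unless noted: active = mean inhibition above about 50% in the one-dose retest (limit read from the data); inactive = the rest.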

SMILES	SENP8 block-1	SENP6 block	Platelet DG rel	SENP1 inh	SENP8 block-2	SENP7 block	SENP8 conf	SENP6 conf	SENP7 confirm	Casp3 select	Luc interf
Cn1nccc1C(=O)Nc1cccc(S(=O)(=O)N2CCOCC2)c1	–	–	–	–	–	–	·	·	·	·	·
CN(C)c1nc(NNC(=O)c2ccccc2)nc(N(C)C)n1	·	·	·	–	–	·	·	·	·	·	·
O=C(Nc1nccs1)c1cc2c(s1)CCCCC2	94.9	95.3	–	–	–	98.2	98.0	99.2	102.3	96.6	86.8
CC(C(=O)O)c1ccc(C(=O)c2ccccc2)s1 (centres undefined)	52	68	·	–	–	–	62	52	79	88	61
O=C1CC(/C=C/c2ccccc2)=Nc2ccccc2N1	–	67	–	–	–	–	–	–	56	–	–
COc1ccc(C(=O)N2CCC(C)(C(=O)NS(=O)(=O)C3CC3)C2)c(OC)c1 (centres undefined)	·	·	·	–	–	·	·	·	·	·	·
CCn1nc(C(=O)NCCc2ccc3c(c2)OCCO3)c2ccccc2c1=O	–	–	·	–	–	–	·	·	·	·	·
COc1cccc(C2CC(c3cccs3)=NN2C(=O)CSC2=NN3CCCC(=O)N=C3S2)c1OC (centres undefined)	–	–	–	–	–	–	·	·	·	·	·
Cc1ccccc1/C(N)=N/OC(=O)/C=C/c1ccccc1	–	67.4	–	–	–	60.0	50.6	52.5	82.9	71.3	64.2
O=C(Nc1ccccc1C(=O)O)c1cccc(F)c1	51	75	–	–	–	–	75	70	92	87	75
Cc1cc2sc3ccc(C#CC4(O)CCCCC4)cc3c(=O)c2cc1C	94	97	–	–	–	99	–	–	–	73	–
O=C(COc1cc2oc(=O)c3c(c2cc1Cl)CCC3)Nc1cccnc1	–	–	–	–	–	67	–	–	–	–	–
O=C(/C=C/c1cccc(Cl)c1)Nc1ccncc1	–	–	–	–	–	–	·	·	·	·	·
CC(C)CN1C(=O)c2ccc(C(=O)Nc3ccccc3C(=O)O)cc2C1=O	82	87	–	–	–	–	88	88	98	88	89
COc1cccc(/C=N/Nc2cc(Cl)nc(C)n2)c1O	–	–	–	–	–	–	·	·	·	·	·
Nc1cc(N)cc(-c2nc3ccccc3o2)c1	–	–	–	–	–	–	·	·	·	·	·
Cc1nc(Cl)cc(N/N=C/c2ccc(O)cc2O)n1	93	97	–	–	–	95	92	92	100	92	92
O=C(Nc1ccccc1F)c1ccc2sc([C@H]3C[C@H](O)[C@@H](CO)O3)nc2c1	·	·	·	–	–	·	·	·	·	·	·
CCC(=NCc1ccccc1)C1=C(O)C(C(=O)OC)C(C)(C)CC1=O (centres undefined)	–	–	–	–	–	–	·	·	·	·	·
CN(Cc1ccon1)C(=O)C1CCN(C2CCN(CCCc3ccccc3)CC2)CC1	–	–	–	–	–	–	·	·	·	·	·
Cc1ccc(-c2nnc(Nc3ccccc3)o2)cc1	95	97	–	–	–	–	–	93	75	87	–
OC(CCCC(O)c1ccccc1)c1ccccc1 (centres undefined)	·	·	·	–	–	·	·	·	·	·	·
O=C(Cn1nc2ccccc2n1)N/N=C/c1cc(Cl)cc([N+](=O)[O-])c1O	·	·	·	–	–	·	·	·	·	·	·
Cc1cc(S(=O)(=O)NCC(c2ccc(F)cc2)N2CCN(C)CC2)ccc1F (centres undefined)	–	–	–	–	–	–	·	·	·	·	·
N#CC(c1ccc(Cl)cc1)c1ccc(Cl)nn1 (centres undefined)	–	–	–	–	–	–	·	·	·	·	·
SMILES	SENP8 block-1	SENP6 block	Platelet DG rel	SENP1 inh	SENP8 block-2	SENP7 block	SENP8 conf	SENP6 conf	SENP7 confirm	Casp3 select	Luc interf
Nc1ccc2oc(-c3cccc(Br)c3)nc2c1	81.9	89.9	–	–	–	89.5	57.5	81.5	97.6	73.7	–
CCN1CCC2(CC1)N=C(c1ccc(F)cc1)C(=S)N2C(=O)c1ccc(C(C)(C)C)cc1	–	–	–	–	–	–	·	·	·	·	·
OCc1ccc(N=Nc2ccccc2)cc1	–	–	–	–	–	55	–	–	74	52	53
CCc1ccc(NC(=O)c2cnn(-c3ccccc3)c2C)cc1	–	59	–	–	–	76	–	–	50	69	–
c1ccc(-c2cc3ccccc3[nH]2)cc1	–	–	–	–	–	–	·	·	·	·	·
Oc1cc(-n2cccn2)c(O)cc1-n1cccn1	·	·	–	–	–	·	·	·	·	·	·
O=C(Nc1cccc(F)c1)c1ccc(-c2ccccc2Cl)o1	–	54	–	–	–	–	–	–	70	–	–
COc1ccc2[nH]c3c(NCCN4CCCCC4)ncnc3c2c1	–	–	–	–	–	–	·	·	·	·	·
Cc1cccc(Nc2nc(-c3ccccn3)cs2)n1	70	76	–	–	–	79	–	78	95	74	86
CN(C)S(=O)(=O)c1ccc(NCC2COc3ccccc3O2)c([N+](=O)[O-])c1 (centres undefined)	–	–	–	–	–	–	·	·	·	·	·
CN(C)c1ccc(N/C=C/C(=O)c2ccccc2)cc1	95	96	88	–	–	102	70	94	100	97	–
CC(=O)N1C(=O)/C(=C2\SC(=S)N(c3c(C)n(C)n(-c4ccccc4)c3=O)C2=O)c2ccccc21	·	·	–	–	81	·	·	·	·	·	·
N#Cc1ccsc1NC(=O)CCc1ccccc1	60	–	–	–	–	70	–	–	68	53	–
Cc1cc(NC(=O)COC(=O)COc2ccc3c4c(c(=O)oc3c2)CCC4)no1	–	–	–	–	–	–	·	·	·	·	·
CC(C)OC(=O)c1cc2ccccc2[nH]1	–	–	–	–	–	–	·	·	·	·	·
Cc1oc(-c2ccccc2Cl)nc1CS(=O)CC(=O)NCc1ccc2c(c1)OCO2 (centres undefined)	–	–	–	–	–	–	·	·	·	·	·
CC(=O)c1cccc(NC(=O)NNC(=O)c2ccc(-c3ccccc3)cc2)c1	–	–	–	–	–	–	·	·	·	·	·
CCN(CC(=O)Nc1ccc2c(c1)OCCO2)C(=O)c1ccc(CS(C)(=O)=O)cc1	–	–	·	–	–	–	·	·	·	·	·
Cc1nn(-c2ccccc2)c(Cl)c1/C=N/NC(=O)c1ccnn1C	87	94	–	–	–	94	59	81	97	92	55
Cc1nc(NC(=O)c2ccccc2O)sc1C	–	–	–	–	–	54	–	–	–	–	–
CC(=O)/C(N=Nc1cccc(C(F)(F)F)c1)=C(\C)O	–	–	–	–	–	–	·	·	·	·	·
